From ChEMBL document CHEMBL1221252, “Novel 1H-pyrrolo[2,3-c]pyridines as acid pump antagonists (APAs)” (Bioorg Med Chem Lett, 2010) come the findings set out here.

Molecules are shown by their SMILES. pIC50: −log10 of the molar value.

For the first assay, the species on record is Sus scrofa. As to the kind of experiment: Inhibition of pig gastric H(+)/K(+) ATPase at 4 uM. The class given is tissue-based. As to conditions: Stomach. The method, boiled down:
(§1)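 Ion-leaky gastric membrane vesicles enriched in H+/K+-ATPase, prepared from pig stomach. Lyophilized vesicles in 5 mM PIPES/Tris pH 6.1 preincubated 5 min with compound, then buffer with or without K+ added. ATP substrate added, 30 min at 37 °C. Stopped with colorimetric reagent; Pi read at 620 nm. Activity taken as K+-stimulated Pi production (with minus without K+); IC50 from % inhibition by Litchfield–Wilcoxon.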
With `Cc1[nH]c2c(OCc3ccccc3)nccc2c1C`, the inhibition (as a rule, the percentage by which the read-out fell short of the control) was determined as 50.9%. Still for that read-out and setting: the same measure for `C=CCn1c(C)c(C)c2cc(C(=O)NC)nc(OCc3ccc(F)cc3)c21`: 78.4%; for `Cc1[nH]c2c(OCc3ccc(F)cc3)nccc2c1C`: 60.3%. On to `C=CCn1c(C)c(C)c2cc(C(N)=O)nc(OCc3ccc(F)cc3)c21`, for which the inhibition amounted to 80.3%.

Molecule `Cc1[nH]c2c(OCc3ccccc3F)nccc2c1C` registered an inhibition of 32.1%.

`Cc1c(C)n(Cc2ccccc2)c2c(OCc3ccc(F)cc3)nc(C(N)=O)cc12` gave an inhibition of 16.1%.

Biological target in another assay: not listed separately
As to the kind of experiment: Inhibition of pig gastric H(+)/K(+) ATPase.
Settings: not given
The class given is tissue-based, Sus scrofa, Stomach. The method in brief:
as §1
`C=CCn1c(C)c(C)c2cc(C(=O)NC3CC3)nc(OCc3ccc(F)cc3)c21`: the negative logarithm of the IC50 (pIC50) (usually −log10 of the IC50, conventionally taken in molar units) is 6.39.

For the molecule `C=CCn1c(C)c(C)c2cc(C(=O)Nc3ccncc3)nc(OCc3ccc(F)cc3)c21`, the negative logarithm of the IC50 (pIC50) is 6.13. Molecule `Cc1c(C)n(Cc2ccccc2)c2c(OCc3ccc(F)cc3)nc(C(=O)N3CCOCC3)cc12` showed a negative-log IC50 (pIC50) of 7.54. On the same count and under the same terms, the same measure for `C=CCn1c(C)c(C)c2ccnc(OCc3ccc(F)cc3)c21`: 6.90. Same read-out and setting: the figure for `CCCn1c(C)c(C)c2ccnc(OCc3ccc(F)cc3)c21` is 6.52. On the same count and under the same terms, the same measure for `Cc1c(C)n(CC2CC2)c2c(OCc3ccc(F)cc3)nccc12`: 6.74. The molecule `Cc1c(C)n(Cc2ccccc2)c2c(OCc3ccc(F)cc3)nc(C(=O)NC3CC3)cc12` had a pIC50 of 6.13. Take `Cc1c(C)n(Cc2ccccc2)c2c(OCc3ccc(Cl)cc3)nccc12`: the pIC50 was 6.73. Same read-out and setting: the figure for `Cc1c(C)n(CC(C)C)c2c(OCc3ccc(Cl)cc3)nccc12` is 6.69; for `Cc1c(C)n(CC(C)C)c2c(OCc3ccc(F)cc3)nccc12` it is 6.71; for `Cc1c(C)n(Cc2ccccc2)c2c(OCc3ccc(F)cc3)nc(C(=O)N(C)C)cc12` it is 7.55. Same read-out and setting: the same measure for `Cc1c(C)n(CC2OCCO2)c2c(OCc3ccc(F)cc3)nccc12`: 6.76.

Another assay is filed under the species Sus scrofa. As to the kind of experiment: Inhibition of pig gastric H(+)/K(+) ATPase at 1 uM. As to conditions: Stomach. Format: tissue-based. The method, boiled down:
as §1
Take `CNC(=O)c1cc2c(C)c(C)n(Cc3ccccc3)c2c(OCc2ccc(F)cc2)n1`: the inhibition worked out at 39.4%.
